Here are results for one compound from ChEMBL document CHEMBL4350961, “Discovery of Pyrrolo[3,2- d]pyrimidin-4-one Derivatives as a New Class of Potent and Cell-Active Inhibitors of P300/CBP-Associated Factor Bromodomain” (J Med Chem, 2019).

A word on the solubility: it is how much of the substance goes into solution per volume.

Series [1] deals with Misshapen-like kinase 1 (Homo sapiens) (UniProt Q8N4C8). Put plainly: Inhibition of recombinant human MINK (1 to 310 residues) at 10 uM using myelin basic protein as substrate measured after 40 mins in presence of [gamma33P]ATP by scintillation counting method.
Series [2] addresses NUAK family SNF1-like kinase 2 (Homo sapiens) (UniProt Q9H093). Put plainly: Inhibition of recombinant full-length human NUAK2 at 10 uM using KKKVSRSGLYRSPSMPENLNRPR as substrate measured after 40 mins in presence of [gamma33P]ATP by scintillation counting method.
The target of series [3] is Serine/threonine-protein kinase MRCK gamma (Homo sapiens) (UniProt Q6DT37). Put plainly: Inhibition of recombinant human MRCKgamma at 10 uM using KKRNRTLTV as substrate measured after 40 mins in presence of [gamma33P]ATP by scintillation counting method.
The target of series [4] is Transient receptor potential cation channel subfamily M member 7 (Homo sapiens) (UniProt Q96QT4). Description: Inhibition of recombinant human CHAK1 (1180 to end residues) at 10 uM using myelin basic protein as substrate measured after 40 mins in presence of [gamma33P]ATP by scintillation counting method.
Transient receptor potential cation channel subfamily M member 7 (Homo sapiens), sequence (Q96QT4 whole entry): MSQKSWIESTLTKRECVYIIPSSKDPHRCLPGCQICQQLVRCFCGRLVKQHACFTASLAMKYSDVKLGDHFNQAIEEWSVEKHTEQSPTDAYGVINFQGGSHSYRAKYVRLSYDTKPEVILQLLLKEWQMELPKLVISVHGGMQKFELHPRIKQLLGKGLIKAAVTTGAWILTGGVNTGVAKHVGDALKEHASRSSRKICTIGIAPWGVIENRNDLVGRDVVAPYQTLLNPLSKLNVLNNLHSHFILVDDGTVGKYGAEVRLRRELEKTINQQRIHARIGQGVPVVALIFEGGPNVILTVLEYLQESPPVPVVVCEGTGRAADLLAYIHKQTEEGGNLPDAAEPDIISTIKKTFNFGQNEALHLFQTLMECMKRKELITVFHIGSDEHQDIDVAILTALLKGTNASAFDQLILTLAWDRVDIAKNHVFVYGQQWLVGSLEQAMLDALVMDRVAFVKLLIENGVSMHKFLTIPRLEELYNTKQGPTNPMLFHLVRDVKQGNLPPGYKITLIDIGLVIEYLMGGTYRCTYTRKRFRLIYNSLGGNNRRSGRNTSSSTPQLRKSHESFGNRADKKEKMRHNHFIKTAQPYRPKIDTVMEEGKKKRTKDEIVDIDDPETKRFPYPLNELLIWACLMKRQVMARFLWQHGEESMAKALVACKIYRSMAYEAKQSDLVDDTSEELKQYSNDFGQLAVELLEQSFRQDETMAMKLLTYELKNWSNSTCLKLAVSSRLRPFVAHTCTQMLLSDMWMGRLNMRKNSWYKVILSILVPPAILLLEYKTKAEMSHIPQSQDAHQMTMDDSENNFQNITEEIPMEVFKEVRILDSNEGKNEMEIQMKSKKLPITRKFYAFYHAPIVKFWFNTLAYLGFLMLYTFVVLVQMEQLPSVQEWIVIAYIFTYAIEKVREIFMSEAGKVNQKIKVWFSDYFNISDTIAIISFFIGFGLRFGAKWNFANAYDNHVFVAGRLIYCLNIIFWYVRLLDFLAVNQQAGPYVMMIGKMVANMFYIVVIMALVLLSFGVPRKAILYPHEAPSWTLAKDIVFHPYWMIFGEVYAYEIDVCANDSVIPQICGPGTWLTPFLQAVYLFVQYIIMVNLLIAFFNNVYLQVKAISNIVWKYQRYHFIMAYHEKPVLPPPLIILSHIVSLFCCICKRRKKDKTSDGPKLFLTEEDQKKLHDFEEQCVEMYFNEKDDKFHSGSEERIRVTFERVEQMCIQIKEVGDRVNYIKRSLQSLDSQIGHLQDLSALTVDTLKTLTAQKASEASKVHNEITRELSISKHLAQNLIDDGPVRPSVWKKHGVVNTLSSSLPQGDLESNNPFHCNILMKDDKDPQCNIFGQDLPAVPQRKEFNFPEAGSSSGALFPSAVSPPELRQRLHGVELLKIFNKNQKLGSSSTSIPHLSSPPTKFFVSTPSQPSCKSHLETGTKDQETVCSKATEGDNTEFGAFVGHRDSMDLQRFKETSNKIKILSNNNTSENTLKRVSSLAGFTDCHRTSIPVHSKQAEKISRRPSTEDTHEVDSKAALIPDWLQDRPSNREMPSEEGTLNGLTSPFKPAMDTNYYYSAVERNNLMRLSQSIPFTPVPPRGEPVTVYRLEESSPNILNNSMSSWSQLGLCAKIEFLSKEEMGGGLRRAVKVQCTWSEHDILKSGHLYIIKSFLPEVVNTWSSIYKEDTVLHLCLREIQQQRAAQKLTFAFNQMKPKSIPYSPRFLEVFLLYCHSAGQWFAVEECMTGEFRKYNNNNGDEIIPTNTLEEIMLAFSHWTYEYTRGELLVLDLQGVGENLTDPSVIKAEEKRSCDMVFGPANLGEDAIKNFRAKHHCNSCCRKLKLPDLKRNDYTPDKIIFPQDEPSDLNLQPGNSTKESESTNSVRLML
Series [5] has as its target Serine/threonine-protein kinase pim-2 (Homo sapiens) (UniProt Q9P1W9). Put plainly: Inhibition of recombinant human Pim2 (2 to end residues) at 10 uM using RSRHSSYPAGT as substrate measured after 40 mins in presence of [gamma33P]ATP by scintillation counting method.
In series [6] the target is Serine/threonine-protein kinase 32B (Homo sapiens) (UniProt Q9NY57). Put plainly: Inhibition of recombinant full-length human STK32B at 10 uM using casein as substrate measured after 120 mins in presence of [gamma33P]ATP by scintillation counting method.
Series [7] has as its target Protein kinase C epsilon type (Homo sapiens) (UniProt Q02156). Put plainly: Inhibition of recombinant human PKCepsilon (2 to end residues) at 10 uM using ERMRPRKRQGSVRRRV as substrate measured after 40 mins in presence of [gamma33P]ATP by scintillation counting method.
Series [8] deals with Serine/threonine-protein kinase WNK1 (Homo sapiens) (UniProt Q9H4A3). Put plainly: Inhibition of human WNK1 (1 to 491 residues) using myelin basic protein as substrate measured after 120 mins in presence of [gamma33P]ATP by scintillation counting method.
For series [9], the system named is Macrophage colony-stimulating factor 1 receptor (Homo sapiens), P07333 [Y969C]. Description: Inhibition of recombinant human FMS Y969C mutant (538 to end residues) at 10 uM using EEEEYEEEEEEYYIIEEEEEEYEEEEEEYYEEEEEEKKKK as substrate measured after 40 mins in presence of [gamma33P]ATP by scintillation counting method.
The target of series [10] is Bromodomain-containing protein 3 (Homo sapiens) (UniProt Q15059). Put plainly: Binding affinity to human partial length BRD3 bromodomain 1 (P24 to E144 residues) expressed in bacterial expression system at 1 uM by BROMOscan assay. In a few lines:
(§1)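 BROMOscan bromodomain cross-screen run by an outside service, compound at 1 µM against 32 recombinant bromodomains. Binding given as percent of control.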

For series [11], the target named is Receptor-interacting serine/threonine-protein kinase 1 (Homo sapiens) (UniProt Q13546). Put plainly: Inhibition of human RIPK1 (8 to 322 residues) using myelin basic protein as substrate measured after 120 mins in presence of [gamma33P]ATP by scintillation counting method. In a few lines:
(§2)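 Kinase panel of 422 kinases screened by Eurofins KinaseProfiler at a single test-compound concentration of 10 µM.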

Series [12] deals with Muscle, skeletal receptor tyrosine-protein kinase (Homo sapiens) (UniProt O15146). Put plainly: Inhibition of recombinant human MuSK (530 to end residues) at 10 uM using myelin basic protein as substrate measured after 40 mins in presence of [gamma33P]ATP by scintillation counting method.
Series [13] concerns the target Hepatocyte growth factor receptor (Homo sapiens) (UniProt P08581). Description: Inhibition of recombinant human MET A1209G/V1290L mutant (974 to end residues) at 10 uM using KKKGQEEEYVFIE as substrate measured after 40 mins in presence of [gamma33P]ATP by scintillation counting method.
Series [14] has as its target CREB-binding protein (Homo sapiens) (UniProt Q92793). Description: Binding affinity to human partial length CREBBP (R1081 to G1197 residues) expressed in bacterial expression system at 1 uM by BROMOscan assay. In a few lines:
as §1

Series [15] has as its target Dual specificity tyrosine-phosphorylation-regulated kinase 2 (Homo sapiens) (UniProt Q92630). Put plainly: Inhibition of recombinant full-length human DYRK2 at 10 uM using casein as substrate measured after 40 mins in presence of [gamma33P]ATP by scintillation counting method.
Series [16] concerns the target SWI/SNF-related matrix-associated actin-dependent regulator of chromatin subfamily A member 4 (Homo sapiens) (UniProt P51532). Put plainly: Binding affinity to human partial length SMARCA4 (A1448 to S1575 residues) expressed in bacterial expression system at 1 uM by BROMOscan assay. In a few lines: as §1
In series [17] the target is G protein-coupled receptor kinase 3 (Homo sapiens) (UniProt P35626). Description: Inhibition of recombinant full-length human GRK3 at 10 uM using casein as substrate measured after 40 mins in presence of [gamma33P]ATP by scintillation counting method.
For series [18], the target named is Fibroblast growth factor receptor 3 (Homo sapiens) (UniProt P22607). Put plainly: Inhibition of recombinant human FGFR3 (447 to 761 residues) at 10 uM using poly(Glu, Tyr) 4:1 as substrate measured after 40 mins in presence of [gamma33P]ATP by scintillation counting method.
Series [19] has as its target Nucleosome-remodeling factor subunit BPTF (Homo sapiens, UniProt Q12830). Description: Binding affinity to human partial length FALZ (S2791 to H2911 residues) expressed in bacterial expression system at 1 uM by BROMOscan assay. In a few lines: as §1
Series [20] has as its target Bromodomain-containing protein 2 (Homo sapiens) (UniProt P25440). Put plainly: Binding affinity to human partial length BRD2 bromodomain 1 long isoform (K71 to N194 residues) expressed in bacterial expression system at 1 uM by BROMOscan assay. In a few lines: as §1
Series [21] concerns the target Serine/threonine-protein kinase PLK2 (Homo sapiens) (UniProt Q9NYY3). Put plainly: Inhibition of human Snk (65 to 409 residues) using casein as substrate measured after 40 mins in presence of [gamma33P]ATP by scintillation counting method. In a few lines: as §2
The target of series [22] is Calcium/calmodulin-dependent protein kinase type II subunit beta (Homo sapiens) (UniProt Q13554). Put plainly: Inhibition of recombinant full-length human CaMK2beta (1 to 315 residues) at 10 uM using calmodulin as substrate measured after 40 mins in presence of [gamma33P]ATP by scintillation counting method.
Calcium/calmodulin-dependent protein kinase type II subunit beta (Homo sapiens), sequence (Q13554 whole entry, the tested form may be a part): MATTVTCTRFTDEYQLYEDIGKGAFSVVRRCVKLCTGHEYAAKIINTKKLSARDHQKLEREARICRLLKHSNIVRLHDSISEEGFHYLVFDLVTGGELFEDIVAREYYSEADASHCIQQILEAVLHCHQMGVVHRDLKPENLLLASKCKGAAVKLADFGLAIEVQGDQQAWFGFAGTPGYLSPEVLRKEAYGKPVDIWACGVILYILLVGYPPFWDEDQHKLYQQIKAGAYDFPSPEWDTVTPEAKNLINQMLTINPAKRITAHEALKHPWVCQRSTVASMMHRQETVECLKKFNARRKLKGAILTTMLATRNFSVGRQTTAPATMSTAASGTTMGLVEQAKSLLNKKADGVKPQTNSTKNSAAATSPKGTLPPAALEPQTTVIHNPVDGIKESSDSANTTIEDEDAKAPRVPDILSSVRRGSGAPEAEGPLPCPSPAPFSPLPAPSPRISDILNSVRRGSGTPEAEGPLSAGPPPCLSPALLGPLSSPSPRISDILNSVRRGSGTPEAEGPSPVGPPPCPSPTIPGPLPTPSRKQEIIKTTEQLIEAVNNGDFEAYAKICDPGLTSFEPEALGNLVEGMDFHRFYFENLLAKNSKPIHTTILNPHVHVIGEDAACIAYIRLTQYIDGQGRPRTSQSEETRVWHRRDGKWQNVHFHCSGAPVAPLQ
A short description of series [23]: Aqueous solubility of the compound by HPLC analysis. The format is physicochemical. Particulars: buffer. In a few lines: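 Measured by HPLC on a C18 reversed-phase column.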
Series [24] has as its target Receptor-type tyrosine-protein kinase FLT3 (Homo sapiens) (UniProt P36888). Put plainly: Inhibition of recombinant human Flt3 (564 to end residues) at 10 uM using EAIYAAPFAKKK as substrate measured after 40 mins in presence of [gamma33P]ATP by scintillation counting method.

Values after ≈ are worked out from the molar mass of the structure shown. Active and inactive are the calls of the source. The calls are words filed in the database; no cut-off is given here.

Bromodomain-containing protein 2 (Homo sapiens), sequence (P25440 whole entry, looked up, the tested form may be a part, canonical isoform): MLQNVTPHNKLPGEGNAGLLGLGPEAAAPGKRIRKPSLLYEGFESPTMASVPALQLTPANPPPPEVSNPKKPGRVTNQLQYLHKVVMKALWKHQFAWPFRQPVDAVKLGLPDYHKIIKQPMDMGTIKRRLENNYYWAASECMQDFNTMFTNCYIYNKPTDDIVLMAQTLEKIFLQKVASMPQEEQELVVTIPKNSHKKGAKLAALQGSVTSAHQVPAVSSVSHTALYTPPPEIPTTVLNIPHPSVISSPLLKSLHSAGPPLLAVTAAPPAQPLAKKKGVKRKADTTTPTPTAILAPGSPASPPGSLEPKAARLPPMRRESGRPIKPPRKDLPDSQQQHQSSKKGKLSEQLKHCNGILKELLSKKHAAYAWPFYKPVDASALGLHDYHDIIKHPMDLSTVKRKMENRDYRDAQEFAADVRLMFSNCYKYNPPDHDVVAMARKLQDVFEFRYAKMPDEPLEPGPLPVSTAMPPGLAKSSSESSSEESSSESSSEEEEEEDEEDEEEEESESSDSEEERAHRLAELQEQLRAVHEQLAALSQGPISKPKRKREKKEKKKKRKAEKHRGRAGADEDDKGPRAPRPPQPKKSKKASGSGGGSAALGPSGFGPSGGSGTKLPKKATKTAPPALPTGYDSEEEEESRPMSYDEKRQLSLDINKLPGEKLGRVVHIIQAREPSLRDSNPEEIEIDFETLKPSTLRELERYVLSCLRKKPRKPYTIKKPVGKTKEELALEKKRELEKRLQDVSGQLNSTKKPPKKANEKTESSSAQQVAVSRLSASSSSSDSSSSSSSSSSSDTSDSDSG
Hepatocyte growth factor receptor (Homo sapiens), sequence (P08581 whole entry, the tested form may be a part): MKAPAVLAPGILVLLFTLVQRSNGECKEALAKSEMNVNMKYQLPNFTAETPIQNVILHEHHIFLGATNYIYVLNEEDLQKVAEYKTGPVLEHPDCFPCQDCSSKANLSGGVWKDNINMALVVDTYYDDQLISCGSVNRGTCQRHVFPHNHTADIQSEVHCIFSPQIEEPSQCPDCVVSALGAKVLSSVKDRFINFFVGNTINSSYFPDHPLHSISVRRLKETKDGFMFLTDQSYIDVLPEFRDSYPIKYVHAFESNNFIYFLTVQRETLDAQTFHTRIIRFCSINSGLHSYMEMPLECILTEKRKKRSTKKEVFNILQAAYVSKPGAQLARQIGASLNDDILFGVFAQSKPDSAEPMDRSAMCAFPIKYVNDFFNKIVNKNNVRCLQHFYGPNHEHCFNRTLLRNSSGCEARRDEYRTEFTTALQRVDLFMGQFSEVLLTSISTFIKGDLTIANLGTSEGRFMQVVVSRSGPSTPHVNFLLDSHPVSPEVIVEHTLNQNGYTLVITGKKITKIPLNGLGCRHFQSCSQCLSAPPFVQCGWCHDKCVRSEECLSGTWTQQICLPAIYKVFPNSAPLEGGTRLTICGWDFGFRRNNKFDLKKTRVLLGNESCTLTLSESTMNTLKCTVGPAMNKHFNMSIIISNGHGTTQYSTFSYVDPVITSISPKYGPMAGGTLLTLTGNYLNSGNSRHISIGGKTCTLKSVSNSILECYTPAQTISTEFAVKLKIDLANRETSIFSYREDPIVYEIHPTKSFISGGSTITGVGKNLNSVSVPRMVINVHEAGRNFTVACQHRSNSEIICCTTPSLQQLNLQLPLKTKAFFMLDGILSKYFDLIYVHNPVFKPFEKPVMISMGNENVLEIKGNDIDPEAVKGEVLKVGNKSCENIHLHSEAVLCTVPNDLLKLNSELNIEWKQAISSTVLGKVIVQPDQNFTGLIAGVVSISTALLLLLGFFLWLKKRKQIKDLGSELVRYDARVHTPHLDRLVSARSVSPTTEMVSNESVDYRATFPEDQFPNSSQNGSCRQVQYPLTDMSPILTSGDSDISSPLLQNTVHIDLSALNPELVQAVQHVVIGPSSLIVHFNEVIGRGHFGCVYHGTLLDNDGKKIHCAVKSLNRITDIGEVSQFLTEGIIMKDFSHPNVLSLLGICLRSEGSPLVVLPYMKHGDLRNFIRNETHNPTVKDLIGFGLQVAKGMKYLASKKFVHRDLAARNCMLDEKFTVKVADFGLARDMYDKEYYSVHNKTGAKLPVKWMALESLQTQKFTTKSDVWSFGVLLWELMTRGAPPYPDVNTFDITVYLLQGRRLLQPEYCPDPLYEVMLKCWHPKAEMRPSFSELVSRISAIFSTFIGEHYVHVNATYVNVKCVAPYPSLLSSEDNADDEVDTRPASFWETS
Serine/threonine-protein kinase pim-2 (Homo sapiens), sequence (Q9P1W9 whole entry, looked up): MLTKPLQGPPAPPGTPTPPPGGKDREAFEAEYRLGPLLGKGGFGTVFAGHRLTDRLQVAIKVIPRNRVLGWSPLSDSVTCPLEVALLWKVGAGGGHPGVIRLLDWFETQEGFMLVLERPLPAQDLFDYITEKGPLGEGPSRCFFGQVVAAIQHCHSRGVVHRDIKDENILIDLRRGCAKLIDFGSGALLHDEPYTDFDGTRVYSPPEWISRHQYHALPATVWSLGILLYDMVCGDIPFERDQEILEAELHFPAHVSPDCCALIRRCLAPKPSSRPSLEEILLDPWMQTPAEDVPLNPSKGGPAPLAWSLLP

`CN1C[C@H](Nc2nc3cc[nH]c3c(=O)n2C)C[C@H](c2ccc3c(c2)OCCO3)C1`: the inhibition result in series [1], in series [2], in [3], in series [4], in series [5] and in [6] was “inactive” each time. Also, the inhibition result in series [7], in series [8], in series [9], in series [11], in series [12] and in [13] was “inactive” each time. Also, the inhibition result in series [15], in [17], in series [18], in [21], in series [22] and in [24] was “inactive” each time. For the same compound, the outcome in [10], in [14], in series [16] and in series [20] was inactive. In series [19], the result was Active. In series [23], this compound registered a solubility of 480 µM (≈ 190 µg/mL).
